Screening data (PubChem)
Casp6 inh – blocks human caspase-6 cleavage activity; P55212; purified caspase-6, Z-VEID-R110 cleavage fluorescence; inhibition, % at 12.5 µM; 0.53% of 350,000 active; AID 686996;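 active means mean inhibition across replicates at least about 35%, with every replicate also reaching that limit, limit read from the data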
Target sequence (P55212 24-179 limits assumed): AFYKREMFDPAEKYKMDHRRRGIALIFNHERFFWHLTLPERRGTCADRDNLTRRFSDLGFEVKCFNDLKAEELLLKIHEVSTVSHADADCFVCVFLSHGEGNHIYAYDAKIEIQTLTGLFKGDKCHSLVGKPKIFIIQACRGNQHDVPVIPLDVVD
Target sequence (P55212 194-293 limits assumed): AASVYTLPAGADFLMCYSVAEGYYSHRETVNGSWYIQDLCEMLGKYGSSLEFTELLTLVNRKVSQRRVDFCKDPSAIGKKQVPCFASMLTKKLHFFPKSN
LEDGF integ inh – blocks HIV-1 LEDGF/p75-dependent DNA integration; TR-FRET IN-LEDGF/p75 DNA integration, Eu/Cy5; inhibition, % at 3.7 µM; 0.64% of 370,000 active; AID 743269;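 active means inhibition above the screen-wide mean plus 3 SD, cut at about 13% in these data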;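 further: signal is the Cy5 over europium emission ratio at 671 and 618 nm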
TDP2 absorb – TDP2 (human) inhibition, absorbance primary screen | O95551 | recombinant TDP2, T5PNP hydrolysis, p-nitrophenol absorbance 415 nm | inhibition, % at 12.8 µM | 0.34% of 370,000 active | AID 720702;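 active means inhibition above the mean of all tested compounds plus 3 SD, set per campaign, cut at about 25% in these data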
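Test system: Human TDP2 enzyme | Reagent: 5 mM T5PNP | Compound dosing: 12.8 µM single point, 1% DMSO | Incubation: Enzyme reaction with compound for 2 h at 37 °C | Technique: p-Nitrophenol epi absorbance | Read-out: % inhibition relative to enzyme-containing and enzyme-free wells | Benchmarks: High control without enzyme, low control DMSO plus TDP2 | Replicates: Singlicate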
UHRF1 binding – human UHRF1 methylated DNA binding inhibitors. UHRF1 binding to methylated oligo, TR-FRET. 0.75% of 370,000 active. inhibition, % at 4.4 µM. AID 687016; in the data active means inhibition above about 21%;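 further: UHRF1 SRA domain binding a hemimethylated CpG hairpin DNA probe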
MBD2 inh – blocks human MBD2 binding to methylated DNA | Q9UBB5 | TR-FRET, MBD2 binding to methylated oligonucleotide | inhibition, % at 4.4 µM | 0.31% of 370,000 active; in the data active means inhibition above about 13%
NSD2 inh – blocks human histone methyltransferase NSD2; O96028; NSD2 peptide methylation, AlphaScreen, 120 min; inhibition, % at 12.5 µM; 0.54% of 310,000 active; AID 743445; in the data active means inhibition above about 50%
IN multimer act – HIV-1 integrase multimerization activation, counter-screen. shares compounds with LEDGF integ inh. TR-FRET HIV-1 integrase multimerization, biochemical. activation, % at 7.7 µM. 17% of 2,000 active; in the data active means activation above about 8.9%
TR-FRET interf – optically interferes with TR-FRET readout in LEDGF counter-screen; shares compounds with LEDGF integ inh; TR-FRET optical interference counterscreen, HIV-1 IN multimerization; inhibition, % at 7.7 µM; 2,000 tested, under 10 active; AID 1053135;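 active means inhibition above the mean over all tested compounds plus 3 SD, which no compound reached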
IN-LEDGF confirm – LEDGF/p75-dependent HIV-1 integration inhibition, confirmation; TR-FRET LEDGF/p75-dependent HIV-1 integration, biochemical; inhibition, % at 3.7 µM; shares compounds with LEDGF integ inh; AID 1053136; 36% of 2,000 active; in the data active means inhibition above about 14%
A number is an active result; . = inactive; / = not tested or not shown. Sampled rows, rich in hits. Any-hit rate of the full collection: about 1.8%.

SMILES	Casp6 inh	LEDGF integ inh	TDP2 absorb	UHRF1 binding	MBD2 inh	NSD2 inh	IN multimer act	TR-FRET interf	IN-LEDGF confirm
O=c1cc(-c2ccc(O)cc2)oc2cc(O)c(C3OC(CO)C(O)C(O)C3O)c(O)c12 (stereo not drawn)	37	21	.	.	.	/	30	.	48
CN1c2ccc(C3=CCCCC3)cc2[C@@H]2[C@@H](CCN2C(=O)NC2CCCC2)[C@H]1CO	.	/	/	/	/	/	/	/	/
COC(=O)[C@]1(C)N[C@H](CN(C)S(=O)(=O)c2ccc(OC(F)(F)F)cc2)[C@@H]2C(=O)N(Cc3ccccc3)C(=O)[C@@H]21	.	15	.	.	.	/	.	.	.
C[C@H](CO)N1C[C@H](C)[C@@H](CN(C)C(=O)Nc2ccc3c(c2)OCO3)Oc2ccc(NC(=O)CCCCCC(=O)Nc3ccccc3N)cc2C1=O	.	/	/	/	/	/	/	/	/
CC(C)c1ccc(/C=C/C(=O)NCCCc2ccccc2)cc1	/	76	.	.	.	.	.	.	.
CC(=O)NNC(=O)c1sc(=S)n(C)c1C	.	22	.	.	.	.	.	.	.
CCOCC(=O)Nc1c(C(=O)OCC)oc2ccccc12	/	.	.	.	.	.	/	/	/
Cc1ccc(NC(=S)Nc2cccc3ccccc23)cc1	.	.	.	.	.	.	/	/	/
O=C(CN1CCN(S(=O)(=O)c2ccc(Cl)c(Cl)c2)CC1)N1CCCCC1	.	17	.	.	.	.	.	.	.
O=C(CCc1ccc(S(=O)(=O)N2CCOCC2)cc1)N/N=C/c1ccc(O)c(O)c1O	/	17.2	.	.	.	.	18.4	.	27.4
CN1CCN(C(=S)c2cn(Cc3ccccc3)c3ccccc23)CC1	.	.	.	.	.	/	/	/	/
O=C(CSc1nnc(COc2ccccc2)n1Cc1ccco1)NCc1ccco1	/	27.8	.	.	.	.	.	.	18.9
COc1ccc2c3c(n(C)c2c1)[C@H](CO)N(C(=O)Cc1ccccn1)CC31CN(C)C1	.	/	/	/	/	/	/	/	/
CC(=C/C(=O)O)/C=C/c1ccc(Cl)o1	/	13.4	.	32.4	.	/	.	.	54.2
O=C(O)c1ccc([N+](=O)[O-])c2c1C(=O)c1ccccc1C2=O	.	.	.	.	.	.	/	/	/
Cc1ccc(/C=c2\s/c(=C(/C#N)C(=O)N3CCCC3)n(Cc3ccco3)c2=O)s1	.	14	.	.	.	.	.	.	.
CC1CCN(C(=O)c2[nH]cnc2C(=O)NC2CCN(C(=O)OC(C)(C)C)CC2)CC1	.	17	.	.	.	/	.	.	.
S=C(c1ccccc1)N1CCN(c2ccccc2)CC1	.	.	.	.	.	.	/	/	/
CC(C)c1ccccc1NC(=O)CN1C(=O)c2ccccc2C1=O	.	73	.	.	.	.	.	.	.
O=C(O)c1ccc(CNCc2cccc(OCc3ccc(F)cc3)c2)cc1	.	.	.	.	.	.	/	/	/
Cc1onc(-c2c(Cl)cccc2Cl)c1-c1nc2cc(Cl)ccc2c(=O)o1	.	81	.	.	.	.	.	.	.
COc1ccc(S(=O)(=O)N(C)C[C@@H]2OCCCC[C@@H](C)Oc3ccc(NC(=O)Nc4c(C)noc4C)cc3C(=O)N([C@H](C)CO)C[C@H]2C)cc1	.	/	/	/	/	/	/	/	/
Cc1ccc(Cc2c(-c3ccc(Br)cc3)nc3ccc(Cl)cn23)cc1	.	14	.	.	.	/	.	.	.
COc1cccc(Nc2nc(C(N)CC(C)C)cs2)n1 (stereo not drawn)	.	14	.	.	.	.	.	.	.
Cc1cc(NC(=O)CSc2nnc(COc3ccccc3)n2Cc2ccco2)no1	/	.	.	.	.	.	/	/	/
O=C(O)c1ccc(NC2OC[C@@H](O)[C@H](O)[C@H]2O)cc1 (stereo partly drawn)	.	18	.	52	.	/	.	.	.
O=C(COC(=O)c1ccc(O)cc1)NC(=O)NCc1ccccc1	.	.	.	.	.	.	/	/	/
C[C@@H]1CN([C@H](C)CO)C(=O)c2cc(NC(=O)c3ccncc3)ccc2O[C@H]1CN(C)Cc1ccc(C(=O)Nc2ccccc2N)cc1	.	/	/	/	/	/	/	/	/
COc1ccc(CN2C[C@H](C)[C@H](OC)CN(C)C(=O)c3cc(NC(=O)c4nc5ccccc5s4)ccc3OC[C@@H]2C)cc1	.	/	/	/	/	/	/	/	/
